Molecules are shown by their SMILES.

One assay has as its system Bel-7402. Briefly: Cytotoxicity against human Bel7402 cells after 72 hrs by MTT assay. The class given is functional, cell-based. Particulars: Bel-7402, 72 h. The procedure, abridged: (§1)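 MTT assay. Log-phase cells were seeded at 5×10^4 cells/ml and treated in four replicates at 0.39–100 μg/ml, 37 °C, 5% CO2. At 72 h, MTT (5 mg/ml solution) was added for 4 h, then DMSO, and OD read at 490 nm. Negative reference was 0.1% DMSO; Taxol at 10 μg/ml served as positive reference. IC50 in μM, mean of three experiments.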
(Tetrazolium dyes change colour on reduction, which living cells bring about.)

In the next assay the test system is K562. Briefly: Cytotoxicity against human K562 cells after 72 hrs by MTT assay. Format: functional, cell-based. The settings on record: K562, 72 h. The procedure, abridged:
as §1

In a further assay the test system is A549. Briefly: Cytotoxicity against human A549 cells after 72 hrs by MTT assay. Format: functional, cell-based. The settings on record: A549, 72 h. A digest of the protocol:
as §1

Assay [1] in a line: Cytotoxicity against human CaEs17 cells after 72 hrs by MTT assay. Format: functional, cell-based. The settings on record: CaEs17, 72 h. A digest of the protocol: as §1
A further assay has as its system HeLa. Briefly: Cytotoxicity against human HeLa cells after 72 hrs by MTT assay. Format: functional, cell-based. The procedure, abridged: as §1
In another assay the test system is MCF7. Briefly: Cytotoxicity against human MCF7 cells after 72 hrs by MTT assay. The class given is functional, cell-based. The settings on record: MCF7, 72 h. A digest of the protocol:
as §1

Assay [2] has as its system MGC-803. Briefly: Cytotoxicity against human MGC803 cells after 72 hrs by MTT assay. The class given is functional, cell-based. The settings on record: MGC-803, 72 h. A digest of the protocol: as §1
Assay [3] concerns MGC-803. Briefly: Antitumor activity against human MGC803 cells xenografted in ICR mouse assessed as inhibition of tumor growth at 10 mg/kg, ip qd for 25 consecutive days dosed 7 days post tumor cells transplantation relative to untreated control. The settings on record: MGC-803, ip, 168 h, read-out: INH, route intraperitoneal. Format: functional. The procedure, abridged: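 MGC-803 gastric cancer tumors in mice, 8 per group. Intraperitoneal dosing at 10 mg/kg in 1% DMSO/2% poloxamer/97% saline, started 7 d after tumor transplantation and given once daily for 25 consecutive days. The negative control received 0.9% saline ip. At the end, mice were killed and weighed and tumors excised and weighed. Inhibition (%) = (1 − mean treated tumor weight/mean control tumor weight) × 100.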
In general terms: In xenograft studies the graft and the host belong to different species.

The subject of another assay is HepG2. Briefly: Cytotoxicity against human HepG2 cells. Format: functional, cell-based.
The subject of assay [4] is MGC-803. Briefly: Antitumor activity against human MGC803 cells xenografted in ICR mouse assessed as inhibition of tumor growth at 10 mg/kg, iv qd for 25 consecutive days dosed 7 days post tumor cells transplantation relative to untreated control. Format: functional. Particulars: MGC-803, 168 h. A digest of the protocol:
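MGC-803 gastric cancer tumors in mice, 8 per group. Intravenous dosing at 10 mg/kg in 1% DMSO/2% poloxamer/97% saline, started 7 d after tumor transplantation and given once daily for 25 consecutive days. The control group received 0.9% saline ip. Tumors were excised and weighed at the end. Inhibition (%) = (1 − mean treated tumor weight/mean control tumor weight) × 100.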

As usually defined, the IC50 is the midpoint of a concentration-inhibition curve. On to `C=C1C(=O)[C@@]23C(=O)O[C@H]4CCC(C)(C)[C@H]5[C@H](O)OC[C@@]45[C@@H]2CC[C@@H]1[C@H]3O`, for which the IC50 in the assay on Bel-7402 was found to be 33 µM; in the assay with K562 it was 8.11 µM; with A549, 50.9 µM; in assay [1] it was 30.8 µM; with HeLa it was 60.7 µM; with MCF7, 68.2 µM.

As to `C=C1C(=O)[C@@]23C(=O)OC[C@]4(C(=O)CCC(C)(C)[C@H]4C=O)[C@@H]2CC[C@@H]1[C@H]3OC(=O)c1ccccc1F`, the half-inhibitory concentration (IC50) is 3.94 µM in the assay on MGC-803 [2], 3.95 µM with Bel-7402, 2.86 µM in the assay with K562 and 8.55 µM in assay [1].

Take `C=C1C(=O)[C@@]23C(=O)OC[C@]4(C(=O)CCC(C)(C)[C@H]4C=O)[C@@H]2CC[C@@H]1[C@H]3O`: the IC50 in the assay on Bel-7402 was determined as 5.03 µM; in the assay with K562, 2.18 µM; in the assay with A549 it was 4.58 µM; in [1], 5.85 µM; with HeLa, 4.63 µM; in the assay with MCF7, 24 µM. In addition, the inhibition in vivo at 10 mg/kg in the assay on MGC-803 [3] was 31.4%.

Regarding `C=C1C(=O)[C@@]23C(=O)OC[C@]4(C(=O)CCC(C)(C)[C@H]4C=O)[C@@H]2CC[C@@H]1[C@H]3OC(=O)c1ccc(C)cc1`, the half-maximal inhibitory concentration (IC50) in the assay on MGC-803 [2] stood at 2.24 µM; with Bel-7402 it was 1.54 µM; in the assay on K562 it was 1.27 µM; in [1] it was 1.05 µM.

As for `C=C1C(=O)[C@@]23C(=O)OC[C@]4(C(=O)CCC(C)(C)[C@H]4C=O)[C@@H]2CC[C@@H]1[C@H]3OC(=O)c1ccc(F)cc1`, the IC50 in the assay on MGC-803 [2] was 3.96 µM; with Bel-7402, 3.75 µM; in the assay on K562 it was 2.7 µM; in assay [1] it was 8.31 µM.

In the assay with HepG2, `C=C1C(=O)[C@]23C[C@H]1C[C@H](O)[C@H]2[C@@]12CO[C@@H](O)[C@@H]1C(C)(C)CC[C@@H]2OC3=O` [EPINODOSIN] displayed a half-inhibitory concentration (IC50) of 0.45 µM.

On to `C=C1C(=O)[C@@]23C(=O)OC[C@]4(C(=O)CCC(C)(C)[C@H]4C=O)[C@@H]2CC[C@@H]1[C@H]3OC(C)=O`, for which the IC50 in the assay on MGC-803 [2] amounted to 1.66 µM; in the assay on Bel-7402, 1.73 µM; in the assay with K562 it was 1.39 µM; in [1] it was 1.35 µM.

In the case of `CC(=O)O[C@H]1C(=O)[C@@]2(C)[C@H]([C@H](OC(=O)c3ccccc3)[C@]3(O)C[C@H](OC(=O)[C@H](O)[C@@H](NC(=O)c4ccccc4)c4ccccc4)C(C)=C1C3(C)C)[C@]1(OC(C)=O)CO[C@@H]1C[C@@H]2O` [PACLITAXEL], the IC50 turned out to be 0.85 µM in the assay on MGC-803 [2], 1.89 µM with Bel-7402, 0.41 µM with K562 and 0.43 µM in assay [1]. In the assay with MGC-803 [4], the inhibition in vivo at 10 mg/kg was 66.6%.

In the case of `C=C1C(=O)[C@@]23C(=O)OC[C@]4(C(=O)CCC(C)(C)[C@H]4C=O)[C@@H]2CC[C@@H]1[C@H]3OC(=O)c1ccc([N+](=O)[O-])cc1`, the IC50 in the assay with MGC-803 [2] worked out at 3.33 µM; in the assay with Bel-7402 it was 3.3 µM; in the assay on K562, 1.33 µM; in assay [1], 2.68 µM.

Turning to `C=C1C(=O)[C@@]23C(=O)OC[C@]4(C(=O)CCC(C)(C)[C@H]4C=O)[C@@H]2CC[C@@H]1[C@H]3OC(=O)c1ccccc1Cl`, the half-inhibitory concentration (IC50) with MGC-803 [2] was determined as 2.66 µM; in the assay on Bel-7402 it was 2.89 µM; in the assay with K562, 1.22 µM; in assay [1], 2.01 µM.

As for `C=C1C(=O)[C@@]23C(=O)O[C@H]4CCC(C)(C)[C@H]5C(=O)OC[C@@]45[C@@H]2CC[C@@H]1[C@H]3O`, the half-inhibitory concentration (IC50) was 16 µM in the assay with Bel-7402; 2.64 µM with K562; 43.1 µM in the assay with A549; 23.7 µM in assay [1]; 39.7 µM in the assay on HeLa; 20.3 µM in the assay with MCF7.

In the case of `C=C1C(=O)[C@@]23C(=O)OC[C@]4([C@@H](OC(C)=O)CCC(C)(C)[C@H]4C=O)[C@@H]2CC[C@@H]1[C@H]3O`, the concentration for half-maximal inhibition (IC50) in the assay on Bel-7402 was found to be 75.4 µM; with K562, 9.56 µM; in the assay with A549 it was 26 µM; in assay [1], 72.5 µM; with HeLa it was 79.4 µM; in the assay on MCF7, 76.7 µM.

On to `C=C1C(=O)[C@@]23C(=O)OC[C@]4(C(=O)CCC(C)(C)[C@H]4C=O)[C@@H]2CC[C@@H]1[C@H]3OC(=O)CC`, for which the IC50 is 1.78 µM in the assay with MGC-803 [2], 1.65 µM with Bel-7402, 1.31 µM with K562 and 1.4 µM in assay [1].

In the case of `C=C1C(=O)[C@@]23C(=O)OC[C@]4(C(=O)CCC(C)(C)[C@H]4C=O)[C@@H]2CC[C@@H]1[C@H]3OC(=O)c1ccc(C(F)(F)F)cc1`, the IC50 is 4.93 µM with MGC-803 [2], 3.99 µM in the assay on Bel-7402, 2.82 µM in the assay with K562 and 8.96 µM in assay [1].

In the assay with K562, `C=C1C(=O)[C@]23C[C@H]1CC[C@H]2[C@@]1(CCCC(C)(C)[C@H]1CO)COC3=O` [SCULPONEATIN N] came in with an IC50 of 0.21 µM.

Regarding `C=C1C(=O)[C@@]23C(=O)OC[C@]4(C(=O)CCC(C)(C)[C@H]4C=O)[C@@H]2CC[C@@H]1[C@H]3OC(=O)c1ccccc1`, the half-maximal inhibitory concentration (IC50) turned out to be 1.92 µM in the assay with MGC-803 [2], 1.85 µM with Bel-7402, 1.48 µM in the assay with K562 and 1.71 µM in [1].

For `C=C1C(=O)[C@@]23C(=O)OC[C@]4(C(=O)CCC(C)(C)[C@H]4C=O)[C@@H]2CC[C@@H]1[C@H]3OC(=O)c1ccc(OC)cc1`, the IC50 is 1.87 µM with MGC-803 [2], 2.8 µM in the assay with Bel-7402, 1.65 µM in the assay on K562 and 2.98 µM in assay [1].

As to `C=C1C(=O)[C@@]23C(=O)OC[C@]4(C(=O)CCC(C)(C)[C@H]4C=O)[C@@H]2CC[C@@H]1[C@H]3OC(=O)c1ccc(Cl)cc1`, the IC50 in the assay with MGC-803 [2] was determined as 3.12 µM; with Bel-7402, 3.84 µM; in the assay with K562, 1.38 µM; in [1], 2.55 µM.

For the compound `C=C1C(=O)[C@]23[C@H](O)[C@H]1CC[C@H]2[C@@]12CO[C@]3(O)[C@@H](O)[C@@H]1C(C)(C)CC[C@@H]2O` [ORIDONIN], the concentration for half-maximal inhibition (IC50) stood at 5.69 µM in the assay with MGC-803 [2]; 7.48 µM with Bel-7402; 4.76 µM in the assay on K562; 26.2 µM in the assay on A549; 11 µM in assay [1]; 32.7 µM in the assay on HeLa. In addition, the half-inhibitory concentration (IC50) in the assay with MCF7 amounted to 14.6 µM. The inhibition in vivo at 10 mg/kg in the assay with MGC-803 [3] came to 26.3%.

The values above are taken from ChEMBL document CHEMBL2021807, “The conversion of oridonin to spirolactone-type or enmein-type diterpenoid: synthesis and biological evaluation of ent-6,7-seco-oridonin derivatives as novel potential anticancer agents” (Eur J Med Chem, 2012).
